Experimental data: ChEMBL document CHEMBL4382246, “Synthesis, biological evaluation, and molecular docking investigation of 3-amidoindoles as potent tubulin polymerization inhibitors” (Eur J Med Chem, 2019)

How the values were obtained:
MCF7 = experiment: Cytotoxicity against human MCF7 cells after 72 hrs by MTT assay; format: functional, cell-based; conditions: MCF7, 72 h
Procedure, shortened: (§1)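 Lines kept in RPMI-1640 with 10% FBS. Cells were seeded at 2×10³ per well and allowed to attach for 24 h at 37 °C. Medium was then replaced with medium holding serial dilutions from 100 mM DMSO stocks, with 0.1% DMSO as negative control, for 72 h at 37 °C. […] IC50 was fitted from the concentration series as the mean ± SD of three independent experiments run in duplicate.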

MDA-MB-231 = experiment: Cytotoxicity against human MDA-MB-231 cells after 72 hrs by MTT assay; format: functional, cell-based; conditions: MDA-MB-231, 72 h; procedure, shortened: as §1
BT-549 = experiment: Cytotoxicity against human BT549 cells after 72 hrs by MTT assay; format: functional, cell-based; conditions: BT-549, 72 h; procedure, shortened: as §1
T47D = experiment: Cytotoxicity against human T47D cells after 72 hrs by MTT assay; format: functional, cell-based; procedure, shortened: as §1
MDA-MB-468 = experiment: Cytotoxicity against human MDA-MB-468 cells after 72 hrs by MTT assay; format: functional, cell-based; conditions: MDA-MB-468, 72 h; procedure, shortened: as §1
Hs-578T = experiment: Cytotoxicity against human Hs578T cells after 72 hrs by MTT assay; format: functional, cell-based; procedure, shortened: as §1
Tubulin (Sus scrofa) = Tubulin (Sus scrofa) (UniProt P02554+P02550); experiment: Inhibition of pig brain tubulin polymerization at 10 uM by spectrophotometric analysis relative to control
Procedure, shortened: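 Tubulin polymerization inhibition was measured with compounds at a final concentration of 10 µM.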

Sequence of Tubulin (Sus scrofa) (P02550 whole entry, looked up): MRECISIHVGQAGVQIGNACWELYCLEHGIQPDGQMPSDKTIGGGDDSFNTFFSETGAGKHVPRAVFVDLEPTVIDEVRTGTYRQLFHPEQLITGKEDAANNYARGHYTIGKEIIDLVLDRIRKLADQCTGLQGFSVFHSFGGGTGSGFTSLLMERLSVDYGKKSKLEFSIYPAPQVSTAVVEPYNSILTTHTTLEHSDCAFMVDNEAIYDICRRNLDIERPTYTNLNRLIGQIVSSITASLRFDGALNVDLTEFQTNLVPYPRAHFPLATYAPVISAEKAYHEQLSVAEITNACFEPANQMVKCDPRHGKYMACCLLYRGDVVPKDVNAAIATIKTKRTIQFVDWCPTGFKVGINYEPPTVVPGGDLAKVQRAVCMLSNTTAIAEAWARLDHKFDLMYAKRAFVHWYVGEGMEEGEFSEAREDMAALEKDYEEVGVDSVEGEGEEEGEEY
Sequence of Tubulin (Sus scrofa) (P02554 whole entry, looked up): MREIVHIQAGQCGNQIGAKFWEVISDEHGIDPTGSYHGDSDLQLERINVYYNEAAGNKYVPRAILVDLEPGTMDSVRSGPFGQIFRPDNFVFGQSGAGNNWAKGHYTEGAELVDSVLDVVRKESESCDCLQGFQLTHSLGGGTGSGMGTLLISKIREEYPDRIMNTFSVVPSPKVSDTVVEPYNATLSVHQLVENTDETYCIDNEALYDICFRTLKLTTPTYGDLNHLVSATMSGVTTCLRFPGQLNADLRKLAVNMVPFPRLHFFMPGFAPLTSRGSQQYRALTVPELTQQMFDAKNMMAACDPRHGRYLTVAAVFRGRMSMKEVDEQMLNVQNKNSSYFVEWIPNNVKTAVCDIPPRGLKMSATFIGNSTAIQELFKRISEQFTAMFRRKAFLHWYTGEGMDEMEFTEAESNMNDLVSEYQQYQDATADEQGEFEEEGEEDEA

| Compound | IC50 (MCF7) [µM] | IC50 (MDA-MB-231) [µM] | IC50 (BT-549) [µM] | IC50 (T47D) [µM] | IC50 (MDA-MB-468) [µM] | IC50 (Hs-578T) [µM] | inhibition (Tubulin (Sus scrofa)) [%] |
| --- | --- | --- | --- | --- | --- | --- | --- |
| COc1cc(C(=O)Nc2c(C(=O)c3ccccc3)[nH]c3cc(C)ccc23)cc(OC)c1OC | 32.7 | 16.6 | 42.3 | > 100 | > 100 | 49.1 |  |
| COc1cc(C(=O)Nc2c(C(=O)c3ccc(F)cc3)[nH]c3cc(Cl)ccc23)cc(OC)c1OC | 61.1 | 46.6 | 35.5 | 76.2 | > 100 | > 100 |  |
| COc1ccc2c(NC(=O)c3cc(OC)c(OC)c(OC)c3)c(C(=O)c3ccccc3)[nH]c2c1 | > 100 | > 100 | > 100 | > 100 | > 100 | > 100 |  |
| COc1cc(C(=O)Nc2c(C(=O)c3ccc(C)cc3)[nH]c3ccccc23)cc(OC)c1OC | 50 | 12.6 | 17.1 | 20.1 | 14.5 | 50.5 |  |
| COc1cc(C(=O)Nc2c(C(=O)c3ccccc3)[nH]c3cc(Cl)ccc23)cc(OC)c1OC | 51.8 | 32.7 | 26.9 | 45.5 | 11 | > 100 | 41 |
| COc1ccc(C(=O)c2[nH]c3cc(Cl)ccc3c2NC(=O)c2cc(OC)c(OC)c(OC)c2)cc1 | 17.6 | 9.17 | 11.1 | 11.1 | 8.61 | 15.9 | 47 |
| COc1ccc(C(=O)c2[nH]c3ccccc3c2NC(=O)c2cc(OC)c(OC)c(OC)c2)cc1 | 10.7 | 35 | 10.4 | 5.56 | 7.09 | > 100 | 20 |
| COc1cccc(C(=O)c2[nH]c3ccccc3c2NC(=O)c2cc(OC)c(OC)c(OC)c2)c1 | > 100 | > 100 | 65.5 | 53.4 | > 100 | 9.06 |  |
| COc1cc(C(=O)Nc2c(C(=O)c3ccccc3)[nH]c3ccccc23)cc(OC)c1OC | > 100 | 17.2 | > 100 | > 100 | > 100 | > 100 |  |
| COc1cc(C(=O)Nc2c(C(=O)c3ccc4ccccc4c3)[nH]c3cc(C)ccc23)cc(OC)c1OC | > 100 | > 100 | 39.8 | > 100 | > 100 | 53.3 |  |
| COc1cc(C(=O)Nc2c(C(=O)c3ccc(F)cc3)[nH]c3ccccc23)cc(OC)c1OC | 77.9 | 50.8 | 42.6 | 60.9 | > 100 | > 100 |  |
| COc1cc(C(=O)Nc2c(C(=O)c3ccc(-c4ccccc4)cc3)[nH]c3cc(C)ccc23)cc(OC)c1OC | > 100 | 18.2 | > 100 | > 100 | > 100 | > 100 |  |
| COc1cc(C(=O)Nc2c(C(=O)c3ccc(F)c(F)c3)[nH]c3cc(Cl)ccc23)cc(OC)c1OC | 10.1 | > 100 | 51.2 | > 100 | > 100 | 64.6 |  |
| COc1cc(C(=O)Nc2c(C(=O)c3ccco3)[nH]c3cc(Cl)ccc23)cc(OC)c1OC | > 100 | > 100 | > 100 | > 100 | > 100 | > 100 |  |
| COc1cc(C(=O)Nc2c(C(=O)c3ccc(C)cc3)[nH]c3cc(C)ccc23)cc(OC)c1OC | 69.5 | 33.4 | 69.8 | 40.2 | 75.1 | 43.7 |  |
| COc1cc(C(=O)Nc2c(C(=O)c3ccc(-c4ccccc4)cc3)[nH]c3ccccc23)cc(OC)c1OC | > 100 | > 100 | > 100 | > 100 | > 100 | 22.2 |  |
| COc1ccc2c(NC(=O)c3cc(OC)c(OC)c(OC)c3)c(C(=O)c3ccc(C)cc3)[nH]c2c1 | > 100 | > 100 | > 100 | > 100 | > 100 | > 100 |  |
| COc1cccc(C(=O)c2[nH]c3cc(Cl)ccc3c2NC(=O)c2cc(OC)c(OC)c(OC)c2)c1 | > 100 | > 100 | > 100 | 52.4 | > 100 | > 100 |  |
| COc1cc(C(=O)Nc2c(C(=O)c3ccc(Br)cc3)[nH]c3ccccc23)cc(OC)c1OC | 7.14 | 6.47 | 10.3 | 9.55 | 7.87 | 7.52 | 37 |
| COc1cc(C(=O)Nc2c(C(=O)c3cccs3)[nH]c3cc(Cl)ccc23)cc(OC)c1OC | 47.5 | > 100 | 37.5 | 31.4 | 15.3 | 49.2 |  |
| COc1cc(C(=O)Nc2c(C(=O)c3ccc(F)cc3)[nH]c3cc(C)ccc23)cc(OC)c1OC | 8.89 | 5.17 | 8.66 | 5.72 | 6.16 | 8.95 | 17 |
| COc1cc(C(=O)Nc2c(C(=O)c3cccs3)[nH]c3cc(C)ccc23)cc(OC)c1OC | > 100 | > 100 | > 100 | > 100 | > 100 | > 100 |  |
| COc1cc(C(=O)Nc2c(C(=O)c3ccc(Cl)cc3)[nH]c3cc(C)ccc23)cc(OC)c1OC | 3.85 | 3.22 | 4.81 | 6.25 | 4.12 | 3.59 | 15 |
| COc1cc(C(=O)Nc2c(C(=O)c3ccc(C)cc3)[nH]c3cc(Cl)ccc23)cc(OC)c1OC | 34.3 | 33.6 | 25.1 | 16.6 | 5.79 | 14.2 | 36 |
| COc1ccc(C(=O)c2[nH]c3cc(OC)ccc3c2NC(=O)c2cc(OC)c(OC)c(OC)c2)cc1 | 79.3 | 48.8 | 18.2 | 6.3 | 26.4 | 10.4 | 25 |
| COc1cc(C(=O)Nc2c(C(=O)c3cccs3)[nH]c3ccccc23)cc(OC)c1OC | > 100 | > 100 | > 100 | > 100 | > 100 | 29.6 |  |
| COc1cc(C(=O)Nc2c(C(=O)c3cccc(Br)c3)[nH]c3cc(Cl)ccc23)cc(OC)c1OC | 23 | 26.8 | 8.42 | 14.1 | 20.8 | 4.1 | 25 |
| COc1ccc(C(=O)c2[nH]c3cc(Cl)ccc3c2NC(=O)c2cc(OC)c(OC)c(OC)c2)cc1O | 32.6 | 22.2 | 7.48 | 9.28 | 23.2 | 4.35 | 30 |
